Data on two compounds can be found in ChEMBL document CHEMBL4138266, “Lysine Analogue of Polymyxin B as a Significant Opportunity for Photodynamic Antimicrobial Chemotherapy” (ACS Med Chem Lett, 2018).

In brackets after ≈: the same amount, converted by molar mass. A value given as a limit tells only on which side of the number the result lay.

Data set [1] relates to Pseudomonas aeruginosa. The data set is described as follows: Photobactericidal activity against Pseudomonas aeruginosa CIP76110 irradiated with white light at 4.83 mW/cm2 for 20 hrs. The class given is functional. Particulars: CIP76110, light or radiation study. The method in brief:
(§1)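 Minimal bactericidal concentration (MBC) was determined in tryptic soy medium with log-phase bacteria at 37 °C. Plates were either kept in the dark or given 20 h of white light at 4.83 mW/cm². MBC was taken as the concentration killing 99.99% of bacteria, i.e. a 4-log reduction versus the untreated control.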

The test system of data set [2] is Pseudomonas aeruginosa. Kind of data set: Bactericidal activity against Pseudomonas aeruginosa CIP76110 incubated for 30 mins under dark conditions. It counts as organism-based. Particulars: 0.5 h. The method in brief: as §1
Data set [3] has as its system Escherichia coli. Kind of data set: Photobactericidal activity against Escherichia coli CIP54.8T irradiated with white light at 4.83 mW/cm2 for 20 hrs. The class given is functional. Particulars: light or radiation study. The method in brief: as §1
Data set [4] deals with Escherichia coli. The data set is described as follows: Bactericidal activity against Escherichia coli CIP54.8T incubated for 30 mins under dark conditions. It counts as organism-based. Particulars: 0.5 h. The method in brief: as §1
Data set [5] has as its system Staphylococcus aureus. The data set is described as follows: Photobactericidal activity against Staphylococcus aureus CIP76.25 irradiated with white light at 4.83 mW/cm2 for 20 hrs. It counts as functional. Particulars: CIP76.25, light or radiation study. The method in brief: as §1

Turning to `CCCCCCCC(=O)N[C@@H](CS)C(=O)N[C@H](C(=O)N[C@@H](CCCCN)C(=O)N[C@H]1CCNC(=O)[C@H]([C@@H](C)O)NC(=O)[C@H](CCCCN)NC(=O)[C@H](CCCCN)NC(=O)[C@H](CC(C)C)NC(=O)[C@@H](Cc2ccccc2)NC(=O)[C@H](CCCCN)NC1=O)[C@@H](C)O`, the MBC was greater than 100 µM in data set [1], greater than 100 µM in data set [2], 50 µM (≈ 65.2 µg/mL) in data set [3] and 50 µM (≈ 65.2 µg/mL) in data set [4].
Consider `C[n+]1ccc(-c2c3nc(c(-c4cc[n+](C)cc4)c4ccc([nH]4)c(-c4cc[n+](C)cc4)c4nc(c(-c5cc[n+](C)cc5)c5ccc2[nH]5)C=C4)C=C3)cc1`, for which the values for the MBC in data set [5], in data set [1] and in data set [3] were 5 µM, 20 µM and 18 µM, respectively.
